In ChEMBL document CHEMBL1629438, “Selective peroxisome proliferator-activated receptor δ isosteric selenium agonists as potent anti-atherogenic agents in vivo” (Bioorg Med Chem Lett, 2010):
Calls of active or inactive are those of the source. The calls are words filed in the database; no cut-off is given here.

How the values were obtained:
Mus musculus [1] = assay: Antiatherogenic effect in HC/HF diet-fed apolipoprotein E-deficient C57BL/6J mouse assessed as increase in HDL-cholesterol at 2 mg/kg/day for 4 weeks; format: functional, organism-based
Outline: (§1)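 Apoe-/- mice, eight weeks old, fed an atherogenic HC/HF diet (1.25% cholesterol, 21% fat) for 14 weeks. They received 2 mg/kg/day of test agent (n = 7) or vehicle (n = 6) over the final 4 weeks, then were compared with the vehicle group.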

[2] = Drug level in LDLR-deficient mouse serum at 60 mg/kg; format: ADME, organism-based; parameters: dose 60 mg/kg
Mus musculus [3] = assay: Toxicity in LDLR-deficient mouse assessed as increase in liver weight at 60 mg/kg; format: organism-based; parameters: dose 60 mg/kg; details: in vivo
[4] = target: T1, Peroxisome proliferator-activated receptor alpha (Mus musculus) (UniProt P23204); assay: Agonist activity at mouse PPAR-alpha expressed in african green monkey CV-1 cells after 24 hrs by luciferase reporter gene assay; format: functional, cell-based
T1 sequence (whole entry): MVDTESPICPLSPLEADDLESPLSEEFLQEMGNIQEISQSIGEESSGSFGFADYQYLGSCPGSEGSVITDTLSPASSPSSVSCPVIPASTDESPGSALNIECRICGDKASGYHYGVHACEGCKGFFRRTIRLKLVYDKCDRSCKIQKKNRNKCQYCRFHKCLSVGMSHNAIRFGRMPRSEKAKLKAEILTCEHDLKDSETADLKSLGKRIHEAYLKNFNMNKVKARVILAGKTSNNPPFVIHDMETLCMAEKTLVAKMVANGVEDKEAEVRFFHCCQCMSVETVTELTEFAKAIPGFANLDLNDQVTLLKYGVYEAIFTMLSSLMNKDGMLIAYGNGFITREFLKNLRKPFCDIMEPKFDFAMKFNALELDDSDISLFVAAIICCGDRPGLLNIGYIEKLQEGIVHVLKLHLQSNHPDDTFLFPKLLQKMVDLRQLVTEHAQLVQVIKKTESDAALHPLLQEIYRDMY

[5] = target: T2, Peroxisome proliferator-activated receptor gamma (Mus musculus) (UniProt P37238); assay: Agonist activity at mouse PPAR-gammaexpressed in african green monkey CV-1 cells after 24 hrs by luciferase reporter gene assay; format: functional, cell-based
T2 sequence (whole entry): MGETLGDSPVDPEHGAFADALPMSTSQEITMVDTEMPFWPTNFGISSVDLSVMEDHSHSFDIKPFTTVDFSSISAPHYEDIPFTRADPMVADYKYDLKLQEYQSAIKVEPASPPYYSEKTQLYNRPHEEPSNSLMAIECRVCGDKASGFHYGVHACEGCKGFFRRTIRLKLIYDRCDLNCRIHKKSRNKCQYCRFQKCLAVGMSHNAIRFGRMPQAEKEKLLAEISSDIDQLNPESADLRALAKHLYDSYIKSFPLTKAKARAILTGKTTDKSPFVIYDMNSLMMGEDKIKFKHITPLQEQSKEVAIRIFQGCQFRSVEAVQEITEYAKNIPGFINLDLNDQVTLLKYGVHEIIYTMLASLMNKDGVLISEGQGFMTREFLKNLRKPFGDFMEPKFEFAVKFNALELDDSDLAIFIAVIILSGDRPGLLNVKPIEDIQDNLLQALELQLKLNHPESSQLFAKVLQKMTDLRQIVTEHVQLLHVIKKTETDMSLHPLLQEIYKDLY

Mus musculus [6] = assay: Toxicity in apolipoprotein E-deficient C57BL/6J mouse assessed as weight loss at 5 mg/kg; format: organism-based; parameters: dose 5 mg/kg; details: in vivo
[7] = target: T3, Peroxisome proliferator-activated receptor gamma (Homo sapiens, UniProt P37231); assay: Agonist activity at human PPAR-gamma expressed in african green monkey CV-1 cells after 24 hrs by luciferase reporter gene assay; format: functional, cell-based
T3 sequence (P37231 whole entry): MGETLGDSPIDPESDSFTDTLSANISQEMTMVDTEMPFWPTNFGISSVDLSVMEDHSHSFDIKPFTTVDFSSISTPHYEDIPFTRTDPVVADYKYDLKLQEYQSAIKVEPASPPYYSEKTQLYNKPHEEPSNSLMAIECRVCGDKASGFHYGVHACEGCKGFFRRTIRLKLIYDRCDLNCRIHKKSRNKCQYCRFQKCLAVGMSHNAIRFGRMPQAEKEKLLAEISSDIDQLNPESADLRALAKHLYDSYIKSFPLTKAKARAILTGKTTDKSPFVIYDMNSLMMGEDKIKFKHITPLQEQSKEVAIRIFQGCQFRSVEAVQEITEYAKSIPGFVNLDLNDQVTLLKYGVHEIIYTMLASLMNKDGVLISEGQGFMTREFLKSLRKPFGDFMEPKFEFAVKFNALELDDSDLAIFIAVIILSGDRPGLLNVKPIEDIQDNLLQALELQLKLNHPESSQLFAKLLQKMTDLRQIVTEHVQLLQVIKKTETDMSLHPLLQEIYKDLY

Mus musculus [8] = assay: Toxicity in apolipoprotein E-deficient C57BL/6J mouse assessed as weight loss at 60 mg/kg; format: organism-based; parameters: dose 60 mg/kg; details: in vivo
Mus musculus [9] = assay: Antiatherogenic effect in apoE-deficient mouse assessed as increase in HDL-cholesterol level at 2 mg/kg/day for 4 weeks
Mus musculus [10] = assay: Effect on cholesterol homeostasis in HC/HF diet-fed apolipoprotein E-deficient C57BL/6J mouse assessed as effect on CD36 gene expression at 2 mg/kg/day for 4 weeks by quantitative RT-PCR; format: functional, organism-based; outline: as §1
Mus musculus [11] = assay: Toxicity in apolipoprotein E-deficient C57BL/6J mouse assessed as weight loss at 6 mg/kg; format: organism-based; parameters: dose 6 mg/kg; details: in vivo
Mus musculus [12] = assay: Effect on cholesterol homeostasis in HC/HF diet-fed apolipoprotein E-deficient C57BL/6J mouse assessed as effect on VCAM-1 gene expression at 2 mg/kg/day for 4 weeks by quantitative RT-PCR; format: functional, organism-based; outline: as §1
Mus musculus [13] = assay: Effect on cholesterol homeostasis in HC/HF diet-fed apolipoprotein E-deficient C57BL/6J mouse assessed as effect on Il-10 gene expression at 2 mg/kg/day for 4 weeks by quantitative RT-PCR; format: functional, organism-based; outline: as §1
[14] = target: T4, Peroxisome proliferator-activated receptor delta (Homo sapiens) (UniProt Q03181); assay: Binding affinity to human PPAR-delta after 1 hr by TR-FRET assay
T4 sequence (whole entry): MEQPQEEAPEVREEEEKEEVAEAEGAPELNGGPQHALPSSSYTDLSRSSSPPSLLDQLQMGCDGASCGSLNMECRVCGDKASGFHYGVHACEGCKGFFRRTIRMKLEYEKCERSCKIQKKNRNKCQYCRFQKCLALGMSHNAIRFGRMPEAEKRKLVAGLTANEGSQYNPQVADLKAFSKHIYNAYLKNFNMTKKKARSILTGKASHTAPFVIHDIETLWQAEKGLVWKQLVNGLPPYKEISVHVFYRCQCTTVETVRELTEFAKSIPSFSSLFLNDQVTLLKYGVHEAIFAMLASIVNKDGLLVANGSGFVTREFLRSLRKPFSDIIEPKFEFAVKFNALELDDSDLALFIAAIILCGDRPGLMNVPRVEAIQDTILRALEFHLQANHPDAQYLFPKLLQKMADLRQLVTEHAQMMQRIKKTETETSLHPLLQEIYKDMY

Mus musculus [15] = assay: Effect on cholesterol homeostasis in HC/HF diet-fed apolipoprotein E-deficient C57BL/6J mouse assessed as effect on MCP1 gene expression at 2 mg/kg/day for 4 weeks by quantitative RT-PCR; format: functional, organism-based; outline: as §1
[16] = target: T5, Peroxisome proliferator-activated receptor alpha (Homo sapiens, UniProt Q07869); assay: Agonist activity at human PPAR-alpha expressed in african green monkey CV-1 cells after 24 hrs by luciferase reporter gene assay; format: functional, cell-based
T5 sequence (Q07869 whole entry): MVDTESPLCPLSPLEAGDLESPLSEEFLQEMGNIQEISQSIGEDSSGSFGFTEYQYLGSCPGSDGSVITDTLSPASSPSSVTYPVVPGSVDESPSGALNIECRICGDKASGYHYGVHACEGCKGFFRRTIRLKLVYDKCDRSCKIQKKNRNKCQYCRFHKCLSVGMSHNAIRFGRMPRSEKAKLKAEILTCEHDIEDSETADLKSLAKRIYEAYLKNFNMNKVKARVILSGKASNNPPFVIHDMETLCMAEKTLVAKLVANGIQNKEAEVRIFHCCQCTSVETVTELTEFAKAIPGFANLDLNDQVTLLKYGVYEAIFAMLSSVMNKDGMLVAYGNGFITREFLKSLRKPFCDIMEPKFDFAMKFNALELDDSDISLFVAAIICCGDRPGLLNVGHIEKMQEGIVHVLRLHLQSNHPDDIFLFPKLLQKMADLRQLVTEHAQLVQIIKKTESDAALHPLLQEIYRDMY
Outline: (§2)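 Cell-based co-transfection reporter assay, with EC50 values derived for each PPAR subtype.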

Mus musculus [17] = assay: Effect on cholesterol homeostasis in HC/HF diet-fed apolipoprotein E-deficient C57BL/6J mouse assessed as effect on ICAM-1 gene expression at 2 mg/kg/day for 4 weeks by quantitative RT-PCR; format: functional, organism-based; outline: as §1
Mus musculus [18] = assay: Antiatherogenic effect in HC/HF diet-fed apolipoprotein E-deficient C57BL/6J mouse assessed as decrease in IL-6 gene expression at 2 mg/kg/day for 4 weeks by quantitative RT-PCR; format: functional, organism-based; outline: as §1
Mus musculus [19] = assay: Antiatherogenic effect in HC/HF diet-fed apolipoprotein E-deficient C57BL/6J mouse assessed as decrease in lesion fatty streak in aorta at 2 mg/kg/day for 4 weeks; format: functional; parameters: scale not given: the % may be the effect or the level left
Outline: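 ApoE-/- mice were 8 weeks old at start. They were fed an HC/HF atherogenic diet (1.25% cholesterol, 21% fat) for 14 weeks and dosed at 2 mg/kg/day over the last 4 weeks (treated n = 7, vehicle n = 6). Mice were weighed weekly. Lesion fatty streak extent was scored throughout the aorta against vehicle.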

Mus musculus [20] = assay: Toxicity in […] diet-fed apolipoprotein E-deficient C57BL/6J mouse assessed as increase in liver weight at 2 mg/kg/day for 4 weeks; format: organism-based; details: in vivo, 672 h; outline: as §1
[21] = target: Peroxisome proliferator-activated receptor delta (Homo sapiens) (UniProt Q03181); assay: Binding affinity to human PPAR-delta after 1 hr by TR-FRET assay
Mus musculus [22] = assay: Effect on cholesterol homeostasis in HC/HF diet-fed apolipoprotein E-deficient C57BL/6J mouse assessed as effect on ABCA1 gene expression at 2 mg/kg/day for 4 weeks by quantitative RT-PCR; format: functional, organism-based; outline: as §1
Mus musculus [23] = assay: Toxicity in […] diet-fed apolipoprotein E-deficient C57BL/6J mouse assessed as weight loss at 2 mg/kg/day for 4 weeks; format: organism-based; details: in vivo, 672 h
Outline: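 Eight-week-old Apoe-/- mice were kept on an HC/HF diet (1.25% cholesterol, 21% fat) for 14 weeks, with 2 mg/kg/day dosing (n = 7) or vehicle (n = 6) in the last 4 weeks. Body weight was recorded every week throughout the experimental period and compared between treated and control groups.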

[24] = target: T6, Peroxisome proliferator-activated receptor delta (Mus musculus, UniProt P35396); assay: Agonist activity at mouse PPAR-delta expressed in african green monkey CV-1 cells after 24 hrs by luciferase reporter gene assay; format: functional, cell-based
T6 sequence (P35396 whole entry): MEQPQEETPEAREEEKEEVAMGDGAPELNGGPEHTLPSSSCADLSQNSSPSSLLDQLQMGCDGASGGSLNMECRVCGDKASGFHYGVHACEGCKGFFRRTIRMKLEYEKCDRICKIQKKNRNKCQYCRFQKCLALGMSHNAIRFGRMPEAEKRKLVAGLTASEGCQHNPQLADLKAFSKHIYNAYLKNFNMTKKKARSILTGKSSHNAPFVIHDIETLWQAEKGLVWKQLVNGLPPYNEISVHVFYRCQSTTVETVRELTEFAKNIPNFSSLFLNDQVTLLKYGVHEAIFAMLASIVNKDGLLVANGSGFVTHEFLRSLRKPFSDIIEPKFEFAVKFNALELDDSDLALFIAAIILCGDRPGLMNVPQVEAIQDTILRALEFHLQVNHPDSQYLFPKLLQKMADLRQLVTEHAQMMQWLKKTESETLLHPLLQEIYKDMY

[25] = target: T7, Peroxisome proliferator-activated receptor delta (Homo sapiens, UniProt Q03181); assay: Agonist activity at human PPAR-delta expressed in african green monkey CV-1 cells after 24 hrs by luciferase reporter gene assay; format: functional, cell-based; outline: as §2
T7 sequence (Q03181 whole entry): T4 sequence (whole entry)

Cc1cc(SCc2sc(-c3ccc(C(F)(F)F)c(F)c3)nc2C)ccc1OCC(=O)O
Activity (Mus musculus [1]): Active | Cmax [2]: 21 µM | Activity (Mus musculus [3]): Toxic | Activity [4]: Active | Activity [5]: Active

Cc1cc([Se]Cc2sc(-c3ccc(C(F)(F)F)cc3)nc2C)ccc1OCC(=O)O
Activity (Mus musculus [6]): Toxic | EC50 [7]: > 1 µM | Activity (Mus musculus [8]): Toxic | Activity (Mus musculus [9]): Active | Activity (Mus musculus [10]): inactive | Activity (Mus musculus [11]): Toxic | Activity (Mus musculus [12]): inactive | Activity (Mus musculus [13]): inactive | Activity [14]: Active | Activity (Mus musculus [15]): inactive | EC50 [16]: > 1 µM | Activity (Mus musculus [17]): inactive | Activity [4]: inactive | Activity (Mus musculus [18]): Active | Activity (Mus musculus [19]): 25% | Activity (Mus musculus [20]): Non-toxic | Activity [5]: inactive | Activity [21]: Active | Activity (Mus musculus [22]): inactive | Activity (Mus musculus [23]): Non-toxic | EC50 [24]: 0.0023 µM | EC50 [25]: 0.0009 µM

CCC(Oc1ccc([Se]Cc2sc(-c3ccc(C(F)(F)F)cc3)nc2C)cc1C)C(=O)O (stereo unspecified)
EC50 [7]: > 1 µM | EC50 [16]: 0.0831 µM | EC50 [25]: 0.0062 µM

Cc1cc([Se]Cc2sc(-c3ccc(C(F)(F)F)c(F)c3)nc2C)ccc1OC(C)(C)C(=O)O
EC50 [7]: 0.29 µM | EC50 [16]: 0.0246 µM | EC50 [25]: 0.0018 µM

CCC(Oc1ccc([Se]Cc2sc(-c3ccc(C(F)(F)F)c(F)c3)nc2C)cc1C)C(=O)O (stereo unspecified)
EC50 [7]: 0.271 µM | EC50 [16]: > 1 µM | EC50 [25]: 0.007 µM
